In one assay the test system is HHV-2. Nature of the assay: Plaque reduction assay, pre- and post-infection treatment, HHV-2. The class given is cell-based, Human Herpesvirus type 2. Conditions: Vero, 72 h, read-out: EC50 pre-infection treatment HHV-2. An outline of the steps:
(§1)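 Vero monolayers (2.5 × 10^4 cells/well) received 100 PFU/well (DENV-2 New Guinea or HHV-2 VR-734-G). Pre-infection: virus/test compound mixture for 1 h at 37 °C, then PBS (pH 7.0) wash and CMC overlay. Post-infection: virus 1 h, wash, then compound in CMC. CMC was 2% for DENV-2 (8 days) and 0.75% for HHV-2 (72 h). Formaldehyde/crystal violet stain, plaques counted. EC50 by linear regression; mean of three experiments.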
(In a plaque reduction assay, fewer plaques than in the control indicate reduced infectivity or spread.)

Assay [1] has as its system HHV-1 (CDC Atlanta strain). Nature of the assay: Screening against HHV-1 by end-point titration technique. The assay is classed as cell-based, Human Herpesvirus type 1. Conditions: Vero cell line; 10 TCID50; 48 h. An outline of the steps:
(§2)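 Vero cells (2.0 × 10^4 cells/well) were grown to ≥80% monolayer. 10 TCID50 virus was mixed with test compound (6.25–50 μg/mL) in DMEM/2% FBS containing CMC: 1% for HHV-1, 0.5% for HHV-2. Mixture held 15 min at room temperature, then incubated at 37 °C: 48 h (HHV-1) or 72 h (HHV-2). Crystal violet/formaldehyde stain, plaques counted. Titer reduction factor: ≥1 × 10^3 relevant, 1 × 10^2 moderate. Two experiments in quadruplicate.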

The next assay has as its system DENV-2. Nature of the assay: Plaque reduction assay, pre- and post-infection treatment, DENV-2. The assay is classed as cell-based, Dengue virus type 2. Conditions: Dengue virus, DENV2, Vero, 192 h, read-out: EC50 pre-infection treatment DENV-2. A digest of the protocol:
as §1

For a further assay, the system named is Vero cells. The experiment in a line: MTT cytotoxicity on Vero cells. The assay is classed as cell-based, Cercopithecus aethiops. Conditions: read-out: IC50 (μM) 72 h, inhibitory concentration of cell proliferation.
The subject of the next assay is HHV-2 (VR-734-G strain). Nature of the assay: Screening against HHV-2 by end-point titration technique. The class given is cell-based, Human Herpesvirus type 2. Conditions: Vero cell line; 10 TCID50; 72 h. A digest of the protocol: as §2

Entries after “also recorded” stand apart in the source; their conditions may differ.

Usually EC50 stands for the concentration needed to bring the measured effect to its halfway point. As for `CC(C)c1cc2c(cc1O)[C@@]1(C)CCC[C@@](C)(C=O)[C@@H]1CC2` [Compound 9, 18-oxoferruginol], the EC50 in the assay on HHV-2 and in the assay on DENV-2 was above 20.8 µM in each case. Also, the “Rf, reduction factor of the viral titer, HHV-1” value in assay [1] was “did not show activity; also recorded: did not show reduction of viral titer”.
Regarding dextran sulfate [DEX-S], in the assay on Vero cells, the IC50 is above 10 µM.
As for `Nc1nc2c(ncn2COCCO)c(=O)[nH]1` [ACV, acyclovir], in the assay with HHV-2 (VR-734-G strain), the “Rf, reduction factor of the viral titer, HHV-2” value is reported as 10^3.
Consider `CC(C)c1cc2c(cc1O)[C@@]1(C)CCC[C@@](C)(CN3C(=O)c4ccccc4C3=O)[C@@H]1CC2` [Compound 8], for which the 50% effective concentration (EC50) with HHV-2 and in the assay with DENV-2 was above 29 µM throughout.

Source of the values: publication PMC7115619 (European Journal of Medicinal Chemistry, 2015).
